Legend:
[1] = Intrinsic clearance in mouse liver microsomes assessed per mg protein incubated up to 30 mins in presence of NADPH by LC-MS/MS analysis; assay type: ADME, Microsome
[2] = Intrinsic clearance in human liver microsomes assessed per mg protein incubated up to 30 mins in presence of NADPH by LC-MS/MS analysis; assay type: ADME, Microsome
[3] = molecular target: T1, Transient receptor potential cation channel subfamily M member 5 (Homo sapiens, UniProt Q9NZQ8); experiment: Agonist activity at human TRPM5 expressed in CHO-K1 cells maintained at 80 mV final holding potential by syncroPatch assay; assay type: cell-based
T1 sequence (Q9NZQ8 whole entry): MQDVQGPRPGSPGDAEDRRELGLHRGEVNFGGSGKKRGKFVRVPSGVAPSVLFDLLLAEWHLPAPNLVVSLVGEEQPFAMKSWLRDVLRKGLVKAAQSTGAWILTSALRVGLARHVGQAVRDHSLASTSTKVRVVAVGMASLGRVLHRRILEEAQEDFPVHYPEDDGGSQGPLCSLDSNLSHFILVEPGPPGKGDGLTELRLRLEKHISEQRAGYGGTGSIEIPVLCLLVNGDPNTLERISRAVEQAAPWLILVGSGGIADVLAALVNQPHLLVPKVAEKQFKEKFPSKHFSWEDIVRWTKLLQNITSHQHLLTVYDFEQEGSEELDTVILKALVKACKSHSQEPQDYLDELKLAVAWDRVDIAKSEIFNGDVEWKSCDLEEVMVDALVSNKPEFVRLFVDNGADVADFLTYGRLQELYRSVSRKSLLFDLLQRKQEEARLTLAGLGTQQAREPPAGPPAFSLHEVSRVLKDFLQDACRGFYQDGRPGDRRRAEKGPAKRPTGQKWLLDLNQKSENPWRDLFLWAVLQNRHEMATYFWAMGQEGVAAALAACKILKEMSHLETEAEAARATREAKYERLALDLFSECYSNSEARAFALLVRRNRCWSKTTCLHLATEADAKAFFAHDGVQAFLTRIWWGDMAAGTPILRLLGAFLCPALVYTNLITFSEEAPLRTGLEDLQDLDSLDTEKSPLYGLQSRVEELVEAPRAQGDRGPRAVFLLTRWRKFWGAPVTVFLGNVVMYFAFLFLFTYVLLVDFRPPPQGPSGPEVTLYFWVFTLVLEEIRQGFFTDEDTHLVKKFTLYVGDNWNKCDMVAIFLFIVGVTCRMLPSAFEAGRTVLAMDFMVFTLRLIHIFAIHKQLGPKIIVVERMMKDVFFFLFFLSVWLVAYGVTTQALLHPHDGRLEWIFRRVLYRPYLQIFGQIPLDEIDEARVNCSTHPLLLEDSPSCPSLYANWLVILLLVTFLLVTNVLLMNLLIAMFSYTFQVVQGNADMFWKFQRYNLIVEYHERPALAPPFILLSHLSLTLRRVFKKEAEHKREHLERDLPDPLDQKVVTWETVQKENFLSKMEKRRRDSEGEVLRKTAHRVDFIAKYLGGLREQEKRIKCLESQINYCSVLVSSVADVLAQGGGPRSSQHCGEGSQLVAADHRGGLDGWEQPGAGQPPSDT
In short: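 SyncroPatch 384 whole-cell recording at rt on CHO-K1 cells stably expressing human or mouse TRPM5. Intracellular solution had 2 mM Na-ATP and 5 μM free Ca2+. Cumulative doses 0.03–31.6 μM in 0.5% DMSO, 150 s each after 180 s vehicle. Current measured at the end of the +80 mV step, normalized to vehicle; pEC50 is the mean of ≥2 independent experiments.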

| SMILES | microsomal CLint [1] | microsomal CLint [2] | EC50 [3] |
| --- | --- | --- | --- |
| N#Cc1ccc(CNc2ccc3sncc3c2)s1 | – | – | > 31600 nM |
| Cn1c(Cl)cnc1CN1CC(CO)Cc2cccc(F)c21 (configuration not stated) | – | – | 5010 nM |
| Cn1c(Cl)cnc1CNc1ccc2c(c1)nnn2C | – | – | > 31600 nM |
| c1ccc2sc(CNc3ccc4sncc4c3)nc2c1 | – | – | > 31600 nM |
| Cc1nc(CNc2ccc3sncc3c2)sc1C | – | – | > 31600 nM |
| c1csc(CNc2ccc3sncc3c2)n1 | – | – | 4680 nM |
| Cn1c(Cl)cnc1CN(CC1CCCCC1)c1ccc2sncc2c1 | – | – | > 31600 nM |
| Cn1c(Cl)cnc1CNc1ccc2[nH]ncc2c1 | – | – | 6030 nM |
| CN(Cc1ncc(Cl)s1)c1cc2cnsc2cc1F | – | – | 2820 nM |
| COc1ccc(N(C)Cc2ncc(Cl)n2C)cc1OC | – | – | > 31600 nM |
| Cn1c(Cl)cnc1CNc1ccc2scnc2c1 | – | – | 13500 nM |
| CC(C)N(Cc1ncc(Cl)n1C)c1ccc2sncc2c1 | – | – | 5130 nM |
| Clc1cnc(CNc2ccc3sncc3c2)[nH]1 | – | – | > 31600 nM |
| Cc1csc(CNc2ccc3sncc3c2)n1 | – | – | > 31600 nM |
| Cn1c(Cl)cnc1CNc1ccc2[nH]cnc2c1 | – | – | > 31600 nM |
| Cn1c(Cl)ccc1CNc1ccc2sncc2c1 | – | – | > 31600 nM |
| Cc1cc(NCc2ncc(Cl)s2)cc2cnsc12 | 434 µL/min/mg | 169 µL/min/mg | > 31600 nM |
| Cn1c(Cl)cnc1CNc1ccc2ocnc2c1 | – | – | 16200 nM |
| Cn1nc(CNc2ccc3sncc3c2)cc1C(F)(F)F | – | – | > 31600 nM |

| SMILES | microsomal CLint [1] | microsomal CLint [2] | EC50 [3] |
| --- | --- | --- | --- |
| CC(=O)N(Cc1ncc(Cl)n1C)c1ccc2sncc2c1 | – | – | > 31600 nM |
| CCN(Cc1ncc(Cl)n1C)c1ccc(Br)cc1 | – | – | 5130 nM |
| Cn1c(CNc2ccc3sncc3c2)nc(Cl)c1Cl | – | – | > 31600 nM |
| CC(C)(Nc1ccc2sncc2c1)c1ncc(Cl)s1 | 250 µL/min/mg | 173 µL/min/mg | > 31600 nM |
| Clc1snnc1CNc1ccc2sncc2c1 | – | – | 5250 nM |
| Cn1c(CNc2ccc(Cl)cc2)nc2ccccc21 | – | – | > 31600 nM |
| Cn1c(Cl)cnc1CN1CCc2ccccc21 | – | – | 22900 nM |
| O=C(Nc1ccc2sncc2c1)c1ncc(Cl)s1 | – | – | > 31600 nM |
| Cn1c(Cl)cnc1CNc1ccc2oncc2c1 | – | – | 3020 nM |
| Clc1cnc(CNc2cnc3sncc3c2)s1 | 163 µL/min/mg | 84 µL/min/mg | 6610 nM |
| Cn1c(Cl)cnc1CN(Cc1ccccc1)c1ccc2sncc2c1 | – | – | > 31600 nM |
| Clc1cnc(CNc2cc(Cl)c3sncc3c2)s1 | 221 µL/min/mg | 150 µL/min/mg | > 31600 nM |
| Cc1nnc(CNc2ccc3sncc3c2)s1 | – | – | 19100 nM |
| Cn1c(Cl)cnc1CNc1ccc2c(cnn2C)c1 | – | – | 5250 nM |
| Cc1cc2sncc2cc1N(C)Cc1ncc(Cl)s1 | 748 µL/min/mg | 562 µL/min/mg | 5250 nM |
| Clc1cnc(CNc2cccc3sncc23)s1 | – | – | > 31600 nM |
| CC(Nc1ccc2sncc2c1)c1ncc(Cl)s1 (configuration not stated) | – | – | 7590 nM |
| Cn1ccnc1CNc1ccc2sncc2c1 | – | – | 5130 nM |
| CC(C)c1cnc(CNc2ccc3sncc3c2)s1 | – | – | > 31600 nM |

Continued by falling EC50 [3], values first:

| microsomal CLint [1] | microsomal CLint [2] | EC50 [3] | SMILES |
| --- | --- | --- | --- |
| – | – | 2750 nM | Clc1ccc(CNc2ccc3sncc3c2)s1 |
| – | – | 2510 nM | Cn1ccnc1CNc1ccc(Cl)cc1OCCC(F)(F)F |
| 508 µL/min/mg | 178 µL/min/mg | 1740 nM | Cc1c(NCc2ncc(Cl)s2)ccc2sncc12 |
| – | – | 1620 nM | CN(Cc1ncc(Cl)s1)c1cc2cnsc2cc1Cl |
| 258 µL/min/mg | 174 µL/min/mg | 1580 nM | Clc1cnc(CNc2ccc3sncc3c2Cl)s1 |
| – | – | 1450 nM | Clc1cnc(CNc2cccc3cnsc23)s1 |
| 612 µL/min/mg | 202 µL/min/mg | 1380 nM | Fc1cc(NCc2ncc(Cl)s2)cc2cnsc12 |
| 421 µL/min/mg | 172 µL/min/mg | 1170 nM | Clc1cnc(CNc2ccc3sncc3n2)s1 |
| 448 µL/min/mg | 247 µL/min/mg | 933 nM | Fc1c(NCc2ncc(Cl)s2)ccc2sncc12 |
| 763 µL/min/mg | 157 µL/min/mg | 832 nM | Clc1cnc(COc2ccc3sncc3c2)s1 |
| – | – | 575 nM | Cc1cnc(CNc2ccc3sncc3c2)s1 |
| – | – | 490 nM | FC(F)(F)c1cnc(CNc2ccc3sncc3c2)s1 |
| 93 µL/min/mg | 155 µL/min/mg | 468 nM | Clc1cnc(CNc2cc3cnsc3cn2)s1 |
| – | – | 468 nM | CCN(Cc1ncc(Cl)n1C)c1ccc2sncc2c1 |
| – | – | 457 nM | Cn1c(Br)cnc1CNc1ccc2sncc2c1 |
| – | – | 447 nM | CN(Cc1ncc(Cl)s1)c1ccc2sncc2c1 |
| – | – | 309 nM | CN(Cc1ncc(Cl)n1C)c1cc2sncc2cc1Cl |
| – | – | 295 nM | Cn1c(Cl)cnc1CNc1ccc2cnsc2c1 |
| – | – | 158 nM | Cn1c(Cl)cnc1CN(CC1CC1)c1ccc2sncc2c1 |
| – | – | 158 nM | CN(Cc1ncc(Cl)n1C)c1ccc2sncc2c1 |
| – | – | 102 nM | Cn1c(Cl)cnc1CNc1cc2sncc2cc1F |
| 312 µL/min/mg | 142 µL/min/mg | 97.7 nM | Fc1cc2sncc2cc1NCc1ncc(Cl)s1 |
| – | – | 85.1 nM | CN(Cc1ncc(Cl)n1C)c1ccc2cnsc2c1 |
| 148 µL/min/mg | 157 µL/min/mg | 38.9 nM | Cc1cc2sncc2cc1NCc1ncc(Cl)s1 |
| – | – | 38 nM | Cc1cc2cnsc2cc1NCc1ncc(Cl)n1C |
| – | – | 28.8 nM | Fc1cc2cnsc2cc1NCc1ncc(Cl)s1 |
| 527 µL/min/mg | 149 µL/min/mg | 24.5 nM | Clc1cnc(CNc2cc3cnsc3cc2Cl)s1 |
| – | – | 17.8 nM | Cc1cc2cnsc2cc1NCc1ncc(Cl)s1 |
| – | – | 11.2 nM | Cn1c(Cl)cnc1CNc1cc2sncc2cc1Cl |

From ChEMBL document CHEMBL4823260, “From High-Throughput Screening to Target Validation: Benzo[d]isothiazoles as Potent and Selective Agonists of Human Transient Receptor Potential Cation Channel Subfamily M Member 5 Possessing In Vivo Gastrointestinal Prokinetic Activity in Rodents” (J Med Chem, 2021)
